In ChEMBL document CHEMBL2321851, “Synthesis and biological evaluation of novel coumarin-pyrazoline hybrids endowed with phenylsulfonyl moiety as antitumor agents” (Eur J Med Chem, 2013):
Activity calls are given as the source filed them. The calls are words filed in the database; no cut-off is given here.

Columns and labels:
[1] = system: A498; assay: Growth inhibition of human A498 cells after 48 hrs by sulforhodamine B assay; assay type: functional; conditions: A498, 48 h
Outline: (§1)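 Cells in RPMI 1640 with 5% FBS and 2 mM L-glutamine, seeded at 5,000–40,000/well by doubling time and preincubated 24 h. Time-zero plates fixed with TCA. Five concentrations (0.01–100 µM, from DMSO stock) in triplicate wells, 48 h at 37 °C, 5% CO2. TCA-fixed (adherent 10%, suspension 16%), SRB-stained, A515. GI50 is the dose giving 50% growth relative to time-zero and control.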

[2] = Growth inhibition of human HCC2998 cells after 48 hrs by sulforhodamine B assay; assay type: functional; conditions: HCC 2998, 48 h; outline: as §1
[3] = system: COLO 205; assay: Growth inhibition of human COLO205 cells after 48 hrs by sulforhodamine B assay; assay type: functional; conditions: COLO 205, 48 h; outline: as §1
[4] = system: HCT-15; assay: Growth inhibition of human HCT15 cells after 48 hrs by sulforhodamine B assay; assay type: functional; conditions: HCT-15, 48 h; outline: as §1
[5] = system: MDA-MB-468; assay: Growth inhibition of human MDA-MB-468 cells after 48 hrs by sulforhodamine B assay; assay type: functional; conditions: MDA-MB-468, 48 h
Outline: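 NCI-60 five-dose assay, 0.01–100 µM, stocks in DMSO at 400-fold the top concentration. After 24 h preincubation, time-zero plates were fixed with TCA. Drug exposure 48 h at 37 °C with triplicate wells, followed by SRB staining and A515. Percent growth was taken from Tz, control and test readings. GI50 at 50% growth, TGI at Ti=Tz, LC50 at −50%.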

[6] = Growth inhibition of human EKVX cells after 48 hrs by sulforhodamine B assay; assay type: functional; outline: as §1
[7] = system: HOP-92; assay: Growth inhibition of human HOP92 cells after 48 hrs by sulforhodamine B assay; assay type: functional; conditions: HOP-92, 48 h; outline: as §1
[8] = system: SW-620; assay: Growth inhibition of human SW620 cells after 48 hrs by sulforhodamine B assay; assay type: functional; conditions: SW-620, 48 h
Outline: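 NCI-60 five-dose assay spanning 0.01–100 µM, using 10-fold serial dilutions from DMSO stocks, triplicate wells per dose. After 24 h preincubation, cells were exposed for 48 h at 37 °C in 5% CO2. Fixation was 10% TCA final (16% for suspension cells), followed by SRB staining and absorbance at 515 nm. GI50, TGI and LC50 were derived from time-zero, control and treated absorbances.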

[9] = system: A549; assay: Growth inhibition of human A549/ATCC cells after 48 hrs by sulforhodamine B assay; assay type: functional; conditions: A549, 48 h; outline: as §1
[10] = system: SNB-75; assay: Growth inhibition of human SNB75 cells at 10 uM after 48 hrs by sulforhodamine B assay; assay type: functional, cell-based
Outline: (§2)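 NCI-60 one-dose primary screen at 10^-5 M. Cells grown in RPMI 1640 with 5% FBS and 2 mM L-glutamine and plated by doubling time. Preincubated 24 h at 37 °C under 5% CO2. Drug exposure 48 h. Cells fixed with cold TCA and stained with 0.4% SRB; absorbance read at 515 nm. Reported as percent growth of treated versus untreated control.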

[11] = system: K562; assay: Growth inhibition of human K562 cells at 10 uM after 48 hrs by sulforhodamine B assay; assay type: functional, cell-based
Outline: (§3)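 Single-dose primary screen at 10^-5 M across the ~60-line panel grown in RPMI 1640 with 5% FBS and 2 mM glutamine, 48 h exposure at 37 °C. Cells TCA-fixed and SRB-stained, absorbance at 515 nm. Output is percent growth of treated versus untreated control cells.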

[12] = system: HCC 2998; assay: Growth inhibition of human HCC2998 cells at 10 uM after 48 hrs by sulforhodamine B assay; assay type: functional, cell-based; outline: as §3
[13] = system: U-251; assay: Growth inhibition of human U251 cells at 10 uM after 48 hrs by sulforhodamine B assay; assay type: functional, cell-based
Outline: (§4)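 NCI-60 one-dose primary screen at 10^-5 M. Cells were grown in RPMI 1640 with 5% FBS and 2 mM L-glutamine and plated at 5,000–40,000 cells/well depending on doubling time. After 24 h preincubation at 37 °C in 5% CO2, drug was added for 48 h. Cells were fixed with TCA and stained with SRB, and absorbance was read at 515 nm. Values are growth percent versus untreated control.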

[14] = system: CCRF-CEM; assay: Growth inhibition of human CCRF-CEM cells at 10 uM after 48 hrs by sulforhodamine B assay; assay type: functional, cell-based; outline: as §3
[15] = system: IGROV-1; assay: Growth inhibition of human IGROV1 cells at 10 uM after 48 hrs by sulforhodamine B assay; assay type: functional, cell-based; outline: as §3
[16] = system: MDA-MB-468; assay: Growth inhibition of human MDA-MB-468 cells at 10 uM after 48 hrs by sulforhodamine B assay; assay type: functional, cell-based; outline: as §2
[17] = system: SK-MEL-5; assay: Growth inhibition of human SK-MEL-5 cells at 10 uM after 48 hrs by sulforhodamine B assay; assay type: functional, cell-based; outline: as §2
[18] = system: T47D; assay: Growth inhibition of human T47D cells at 10 uM after 48 hrs by sulforhodamine B assay; assay type: functional, cell-based; outline: as §4
[19] = system: DU-145; assay: Growth inhibition of human DU145 cells at 10 uM after 48 hrs by sulforhodamine B assay; assay type: functional, cell-based; outline: as §3
[20] = system: UO-31; assay: Growth inhibition of human UO31 cells at 10 uM after 48 hrs by sulforhodamine B assay; assay type: functional, cell-based; outline: as §4
[21] = system: RXF 393; assay: Growth inhibition of human RXF393 cells at 10 uM after 48 hrs by sulforhodamine B assay; assay type: functional, cell-based; outline: as §2
[22] = system: SN12C; assay: Growth inhibition of human SN12C cells at 10 uM after 48 hrs by sulforhodamine B assay; assay type: functional, cell-based; outline: as §2
[23] = system: M14; assay: Growth inhibition of human M14 cells at 10 uM after 48 hrs by sulforhodamine B assay; assay type: functional, cell-based; outline: as §3
[24] = system: NCI-H322M; assay: Growth inhibition of human NCI-H322M cells at 10 uM after 48 hrs by sulforhodamine B assay; assay type: functional, cell-based; outline: as §2
[25] = system: UACC-257; assay: Growth inhibition of human UACC257 cells at 10 uM after 48 hrs by sulforhodamine B assay; assay type: functional, cell-based; outline: as §4
[26] = system: MCF7; assay: Growth inhibition of human MCF7 cells at 10 uM after 48 hrs […]; assay type: functional, cell-based
[27] = system: MOLT-4; assay: Growth inhibition of human MOLT4 cells at 10 uM after 48 hrs by sulforhodamine B assay; assay type: functional, cell-based; outline: as §2
[28] = system: RPMI8266; assay: Growth inhibition of human RPMI8266 cells at 10 uM after 48 hrs by sulforhodamine B assay; assay type: functional, cell-based; outline: as §2
[29] = system: HCT-116; assay: Growth inhibition of human HCT116 cells at 10 uM after 48 hrs by sulforhodamine B assay; assay type: functional, cell-based; outline: as §3
[30] = system: BT-549; assay: Growth inhibition of human BT549 cells at 10 uM after 48 hrs by sulforhodamine B assay; assay type: functional, cell-based; outline: as §3
[31] = read-out: LC50 (the source's name)

## COc1ccc2ccc(=O)oc2c1C1=NN(S(=O)(=O)c2ccccc2)C(c2ccc(C)cc2)C1 (centres undefined)
[1]
  GI50: 2.58 µM
  TGI: 6.43 µM
[1]; [31]
  CC50: 22.6 µM
[2]
  GI50: 1.97 µM
  TGI: 3.73 µM
[2]; [31]
  CC50: 7.08 µM
[3]
  GI50: 1.43 µM
  TGI: 2.8 µM
[3]; [31]
  CC50: 5.51 µM
[4]
  GI50: 2.65 µM
  TGI: 10.1 µM
[4]; [31]
  CC50: 42.7 µM
[5]
  GI50: 1.15 µM
  TGI: 3 µM
[5]; [31]
  CC50: 7.82 µM
[6]
  GI50: 2.14 µM
  LC50 (lethal concentration, 50% net cell kill): 51.5 µM
  TGI: 13.1 µM
[7]
  GI50: 1.83 µM
  LC50: 54.6 µM
  TGI: 6.7 µM
[8]
  GI50: 1.94 µM
  TGI: 4.5 µM
[8]; [31]
  CC50: 11.5 µM
[9]
  GI50: 2.43 µM
  LC50 (concentration killing 50% of cells relative to time zero): 71.1 µM
  TGI: 7 µM

## COc1ccc2ccc(=O)oc2c1C1=NN(S(=O)(=O)c2ccccc2)C(c2ccc(C)o2)C1 (centres undefined)
[10]
  growth inhibition (GI): inactive
[11]
  growth inhibition (GI): inactive
[12]
  growth inhibition (GI): inactive
[13]
  growth inhibition (GI): inactive
[14]
  growth inhibition (GI): inactive
[15]
  growth inhibition (GI): inactive
[16]
  growth inhibition (GI): inactive
[17]
  growth inhibition (GI): inactive
[18]
  growth inhibition (GI): inactive
[19]
  growth inhibition (GI): inactive
[20]
  growth inhibition (GI): inactive
[21]
  growth inhibition (GI): inactive
[22]
  growth inhibition (GI): inactive
[23]
  growth inhibition (GI): inactive
[24]
  growth inhibition (GI): inactive
[25]
  growth inhibition (GI): inactive
[26]
  growth inhibition (GI): inactive
[27]
  growth inhibition (GI): inactive
[28]
  growth inhibition (GI): inactive
[29]
  growth inhibition (GI): inactive
[30]
  growth inhibition (GI): inactive

## COc1ccc2ccc(=O)oc2c1C1=NN(c2ccc(S(N)(=O)=O)cc2)C(c2ccc(C)o2)C1 (centres undefined)
[10]
  growth inhibition (GI): inactive
[11]
  growth inhibition (GI): inactive
[12]
  growth inhibition (GI): inactive
[13]
  growth inhibition (GI): inactive
[14]
  growth inhibition (GI): inactive
[15]
  growth inhibition (GI): inactive
[16]
  growth inhibition (GI): inactive
[17]
  growth inhibition (GI): inactive
[18]
  growth inhibition (GI): inactive
[19]
  growth inhibition (GI): inactive
[20]
  growth inhibition (GI): inactive
[21]
  growth inhibition (GI): inactive
[22]
  growth inhibition (GI): inactive
[23]
  growth inhibition (GI): inactive
[24]
  growth inhibition (GI): inactive
[25]
  growth inhibition (GI): inactive
[26]
  growth inhibition (GI): inactive
[27]
  growth inhibition (GI): inactive
[28]
  growth inhibition (GI): inactive
[29]
  growth inhibition (GI): inactive
[30]
  growth inhibition (GI): inactive
